In the library only some 2.3% were active in any assay of this set; here they are far more common.
COUP-TFII inh: blocks human COUP-TFII nuclear receptor. 0.7% of 370,000 active. HEK293T NGFI-A luciferase reporter, luminescence. inhibition, % at 8.6 µM. P24468;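 active means inhibition above a per-plate cutoff, mean inhibition of test wells between control levels plus 3 SD, cut at about 38% in these data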;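 further: cells cotransfected with COUP-TFII expression vector driving the NGFI-A reporter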
NR2E3 ag-1: human photoreceptor-specific nuclear receptor agonism. Q9Y5X4. CHO-S Gal4-NCOR/VP16-NR2E3 two-hybrid, luciferase. inhibition of corepressor binding, % at 3.98 µM. 0.35% of 360,000 active;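 active means inhibition above the mean of all tested compounds plus 3 SD, cut at about 70% in these data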;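 further: higher means lower luciferase signal from less NR2E3 corepressor binding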
NR2E3 ag-2: NR2E3 (human) agonism. inhibition of corepressor binding, % at 4.78 µM. GST-NR2E3/biotin-RetCOR TR-FRET, 1536-well. Q9Y5X4. AID 2300. 0.12% of 320,000 active;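 active means percent inhibition above the cutoff of mean plus 3 SD of all tested compounds, set per screening campaign, cut at about 20% in these data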
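Material: NR2E3–RetCOR corepressor complex | Quantity: 1.35 nM GST-tagged NR2E3 final | Schedule: 5 h at 4 °C | Replication: Singlicate compound wells | Reagent: RetCOR corepressor, biotinylated, 7 nM | Controls: Biotin wells as high control, 0.6% DMSO wells as low control | Signal: TR-FRET, Eu(K)-anti-GST donor, streptavidin-D2 acceptor, ex 340, em 617/671 nm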
CHT allo act: human CHT allosteric activation; Q9GZV3; 0.49% of 310,000 active; CHT-expressing cells, membrane potential dye, choline EC20; active compounds read high; LV-AA mutant CHT in HEK293 cells; B-score at 10 µM; AID 488977;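 active means initial fluorescence not abnormally high and integrated response B-score, plate-corrected, over 3 SD above library mean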
Target sequence (Q9GZV3 whole entry, looked up): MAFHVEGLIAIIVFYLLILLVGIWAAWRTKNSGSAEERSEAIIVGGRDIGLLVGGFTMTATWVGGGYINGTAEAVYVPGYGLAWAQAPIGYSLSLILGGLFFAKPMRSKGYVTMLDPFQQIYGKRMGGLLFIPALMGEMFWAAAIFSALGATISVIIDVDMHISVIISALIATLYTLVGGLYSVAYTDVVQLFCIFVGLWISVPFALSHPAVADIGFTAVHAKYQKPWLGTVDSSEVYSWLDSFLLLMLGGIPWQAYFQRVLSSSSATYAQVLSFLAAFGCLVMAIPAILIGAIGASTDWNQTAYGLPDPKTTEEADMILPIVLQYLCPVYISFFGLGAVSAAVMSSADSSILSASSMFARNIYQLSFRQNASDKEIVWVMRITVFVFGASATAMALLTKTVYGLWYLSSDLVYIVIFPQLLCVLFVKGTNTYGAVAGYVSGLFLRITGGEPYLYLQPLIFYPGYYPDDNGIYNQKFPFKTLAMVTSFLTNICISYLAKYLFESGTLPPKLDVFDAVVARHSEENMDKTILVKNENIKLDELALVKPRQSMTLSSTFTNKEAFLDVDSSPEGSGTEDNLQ
GalR3 antagonist: antagonists of human GalR3. O60755. HEK293 GalR3-CNG cAMP membrane potential fluorescence; galR3 body fused to GalR1 C-terminus. AID 651719. 0.44% of 360,000 active. inhibition, % at 3 µM;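 active means inhibition above the screen-wide average plus 3 SD, cut at about 13% in these data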;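 further: forskolin and galanin both at EC90 stimulate the cells; cAMP rise reported by CNG channel membrane potential dye signal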
CHT inh: human CHT choline transport inhibition; B-score at 10 µM; Q9GZV3; CHT-expressing cells, membrane potential dye, choline response; active compounds read low; 0.86% of 310,000 active;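 active means B-score over 3 SD under the library average, and starting fluorescence ratio not unusually high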;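 further: choline stimulus applied at its EC90 after an EC20 pre-addition; B-score computed on integrated fluorescence ratio after choline addition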
NR2E3 ag conf: confirmation of human NR2E3 agonists. 51% of 2,300 active. CHO-S mammalian two-hybrid NR2E3-NCOR, luciferase luminescence. inhibition, % at 3.98 µM. AID 624378. shares compounds with NR2E3 ag-1;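 active means average inhibition above a cutoff equal to the mean inhibition of all tested compounds plus one SD, cut at about 70% in these data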
VP16 counter: counter-screen for NR2E3 agonists: GAL4-VP16 reporter inhibitors; shares compounds with NR2E3 ag-1; CHO-S GAL4-VP16 luciferase reporter, luminescence; inhibition, % at 3.98 µM; 29% of 2,300 active; AID 624379;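 active means mean inhibition above a cutoff equal to the average over all tested compounds plus one standard deviation, cut at about 70% in these data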;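 further: luciferase from a UAS reporter driven by GAL4-VP16 transactivation; higher means less reporter light so more repression of VP16 activity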
Numbers stand for hits.

Screening Cc1cc(C(=O)COc2cccnc2[N+](=O)[O-])c(C)n1Cc1cccs1 returned COUP-TFII inh inactive, NR2E3 ag-1 inactive, NR2E3 ag-2 inactive, CHT allo act inactive, GalR3 antagonist inactive, CHT inh inactive, NR2E3 ag conf 73 and VP16 counter inactive.
`N#C/C(=C/c1ccc(Sc2nc3ccccc3[nH]2)o1)c1ccccc1F` gave COUP-TFII inh inactive, NR2E3 ag-1 inactive, NR2E3 ag-2 inactive, CHT allo act inactive, GalR3 antagonist inactive, CHT inh inactive, NR2E3 ag conf 78 and VP16 counter inactive.
Screening Cc1ccc(/C(O)=C2/C(=O)C(=O)N(Cc3cccnc3)C2c2ccccn2)cc1 (stereo not given) returned COUP-TFII inh inactive, NR2E3 ag-1 inactive, NR2E3 ag-2 inactive, CHT allo act inactive, GalR3 antagonist inactive and CHT inh inactive.
`c1ccc(-c2ccc(C3=Nn4c(nnc4-c4ccncc4)SC3)cc2)cc1` gave COUP-TFII inh inactive.
Cc1nc(NC(C)c2ccccc2)c2oc3ccccc3c2n1 (stereo not given) was read as COUP-TFII inh inactive, NR2E3 ag-1 inactive, NR2E3 ag-2 inactive, CHT allo act inactive, GalR3 antagonist inactive, CHT inh inactive, NR2E3 ag conf 80.8 and VP16 counter inactive.
Screening C=CCN1C(C(=O)OC)CN(Cc2cn(Cc3ccc(Cl)cc3)nn2)CCS1(=O)=O (stereo not given) returned COUP-TFII inh inactive.
For C=CCNC(=S)N1CCN(c2ccc([N+](=O)[O-])cc2)CC1 the results were COUP-TFII inh inactive, NR2E3 ag-1 inactive, NR2E3 ag-2 inactive, CHT allo act inactive, GalR3 antagonist inactive and CHT inh inactive.
For Cc1cccc(CS(=O)(=O)c2ncc(Cl)c(C(=O)Nc3nnc(C(C)C)s3)n2)c1 the results were NR2E3 ag-1 inactive, NR2E3 ag-2 inactive, CHT allo act inactive and CHT inh inactive.
O=[N+]([O-])c1ccc2c(c1)/C(=N\O)c1ccccc1-2 was read as COUP-TFII inh inactive, NR2E3 ag-1 inactive, NR2E3 ag-2 inactive, CHT allo act inactive, GalR3 antagonist inactive and CHT inh inactive.
`CCOC(=O)c1cccc(Nc2nc(C)cc(C)n2)c1` gave COUP-TFII inh inactive, NR2E3 ag-1 inactive, NR2E3 ag-2 inactive, CHT allo act inactive, GalR3 antagonist inactive and CHT inh inactive.
`CCC(C)NS(=O)(=O)c1ccc2[nH]c(=O)oc2c1` (stereo not given) gave COUP-TFII inh inactive.
Screening COC(=O)C1CN(Cc2ccc(Cl)cc2)CCS(=O)(=O)N1Cc1cn(Cc2ccc(C)cc2)nn1 (stereo not given) returned COUP-TFII inh inactive.
Screening COc1ccc(OC)c(S(=O)(=O)Nc2ccc(Oc3ccccc3)cc2)c1 returned COUP-TFII inh inactive, NR2E3 ag-1 inactive, NR2E3 ag-2 inactive, CHT allo act inactive, GalR3 antagonist inactive, CHT inh inactive, NR2E3 ag conf 80.4 and VP16 counter inactive.
Cc1ccc(-c2ccc(S(=O)(=O)Nc3cccnc3)cc2)cc1 was read as COUP-TFII inh inactive, NR2E3 ag-1 inactive, NR2E3 ag-2 inactive, CHT allo act inactive, GalR3 antagonist inactive, CHT inh inactive, NR2E3 ag conf 84 and VP16 counter inactive.
Screening COc1ccc(C(=O)c2sc(NC(C)C)nc2N)cc1OC returned COUP-TFII inh inactive, NR2E3 ag-1 inactive, NR2E3 ag-2 inactive, CHT allo act inactive, GalR3 antagonist inactive, CHT inh inactive, NR2E3 ag conf inactive and VP16 counter inactive.
For COc1ccc(OC)c(C(=O)COC(=O)COc2ccccc2F)c1 the results were COUP-TFII inh inactive, NR2E3 ag-1 inactive and GalR3 antagonist inactive.
Screening CCC1(O)C(=O)OCc2c1cc1n(c2=O)Cc2cc3c(N)cccc3nc2-1 (stereo not given) returned COUP-TFII inh inactive, NR2E3 ag-1 86.1, GalR3 antagonist inactive, NR2E3 ag conf 94.1 and VP16 counter inactive.
CC(=NNC(=S)Nc1ccccc1)c1ccccn1 was read as COUP-TFII inh inactive, NR2E3 ag-1 85, GalR3 antagonist inactive, NR2E3 ag conf inactive and VP16 counter inactive.
For COc1cc(OC)c(OC)cc1CNC(=O)c1cccc(S(=O)(=O)N2CCc3ccccc3C2)c1 the results were COUP-TFII inh inactive, NR2E3 ag-1 90.9, GalR3 antagonist 14.3, NR2E3 ag conf 95.8 and VP16 counter 81.4.
`COCCn1c(C)cc(C(=O)COc2ccc(C)nc2[N+](=O)[O-])c1C` gave COUP-TFII inh inactive, NR2E3 ag-1 inactive, NR2E3 ag-2 inactive, CHT allo act inactive, GalR3 antagonist inactive, CHT inh inactive, NR2E3 ag conf 77 and VP16 counter inactive.
Screening Cc1ccc(S(=O)(=O)N2[C@@H](c3ccc(C(C)(C)C)cc3)C(C(=O)O)=CC[C@H]2c2ccc(Cl)cc2)cc1 returned COUP-TFII inh inactive, NR2E3 ag-1 99, GalR3 antagonist inactive, NR2E3 ag conf 99 and VP16 counter inactive.
`CCOc1cc(CNCCc2ccc(S(N)(=O)=O)cc2)ccc1OCc1ccc(Cl)cc1` gave COUP-TFII inh inactive, NR2E3 ag-1 inactive, NR2E3 ag-2 inactive, CHT allo act inactive, GalR3 antagonist inactive, CHT inh inactive, NR2E3 ag conf inactive and VP16 counter inactive.
`O=C(CSc1nc2ccccc2nc1N1CCCCC1)NCc1ccc(Cl)cc1Cl` gave COUP-TFII inh inactive.
`O=C(CSc1nnc(-c2cnccn2)n1-c1ccccc1)c1ccccc1Br` gave COUP-TFII inh inactive.
For CCCCCCCCNS(=O)(=O)CC1NCc2cc(F)ccc21 (stereo not given) the results were COUP-TFII inh inactive.
Screening CCN1CCN(Cc2ccc(NC(=O)c3ccc(C)c(NC(=O)c4ccno4)c3)cc2C(F)(F)F)CC1 returned COUP-TFII inh inactive, NR2E3 ag-1 inactive, NR2E3 ag-2 inactive, CHT allo act inactive, GalR3 antagonist inactive, CHT inh inactive, NR2E3 ag conf inactive and VP16 counter inactive.
COc1ccc(Cc2c(O)nc(SCC(C)C)[nH]c2=O)cc1 was read as COUP-TFII inh inactive, NR2E3 ag-1 inactive, NR2E3 ag-2 inactive, CHT allo act inactive, GalR3 antagonist inactive and CHT inh inactive.
`O=C(COc1ccccc1F)Nc1ccc2c(c1)OCCO2` gave COUP-TFII inh inactive, NR2E3 ag-1 73.5, NR2E3 ag-2 inactive, CHT allo act inactive, GalR3 antagonist inactive, CHT inh inactive, NR2E3 ag conf inactive and VP16 counter inactive.

Screening results from PubChem.
